According to ChEMBL document CHEMBL2390903, “Anti-tubercular agents. Part 7: a new class of diarylpyrrole-oxazolidinone conjugates as antimycobacterial agents” (Eur J Med Chem, 2013):
Converted amounts (≈) assume the structure as drawn.

Tested on: Mycobacterium tuberculosis
Experiment: Antitubercular activity against rifampicin-resistant Mycobacterium tuberculosis assessed as growth inhibition after 2 to 3 weeks by broth microdilution method
Assay type: functional
In short: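 Primary screen of all compounds against H37Rv at a single concentration in triplicate by microplate dilution. Actives then went to MIC determination by broth microdilution against H37Rv, rifampicin-resistant and XDR-1 isolates. Plates incubated 2–3 weeks at 37 °C in a CO2 incubator. MIC read visually as absence of growth turbidity. Rifampicin and linezolid served as reference drugs.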

Point of comparison: `Cc1c(CN2CCN(c3ccc(N4C[C@H](Cn5cc(-c6cncn6C)nn5)OC4=O)cc3F)CC2)cc(-c2ccc(F)cc2F)n1-c1ccc(F)cc1`, MIC 8 µg/mL (≈ 11 µM). Against it:
- Cc1ccccc1-c1cc(CN2CCN(c3ccc(N4C[C@H](Cn5cc(-c6cncn6C)nn5)OC4=O)cc3F)CC2)c(C)n1-c1ccc(F)c(F)c1 — the same, 8 µg/mL (≈ 11.1 µM)
- CO[C@H]1/C=C/O[C@@]2(C)Oc3c(C)c(O)c4c(O)c(c(/C=N/N5CCN(C)CC5)c(O)c4c3C2=O)NC(=O)/C(C)=C\C=C\[C@H](C)[C@H](O)[C@@H](C)[C@@H](O)[C@@H](C)[C@H](OC(C)=O)[C@@H]1C [RIFAMPIN] — higher, > 128 µg/mL
- CC(=O)NC[C@H]1CN(c2ccc(N3CCN(Cc4cc(-c5ccc(C(C)C)cc5)n(-c5ccc(F)cc5F)c4C)CC3)c(F)c2)C(=O)O1 — 2-fold lower, 4 µg/mL (≈ 6.06 µM)
- CC(=O)NC[C@H]1CN(c2ccc(N3CCN(Cc4cc(-c5ccc(F)cc5F)n(-c5cc(F)ccc5Br)c4C)CC3)c(F)c2)C(=O)O1 — the same, 8 µg/mL (≈ 11.2 µM)
- Cc1c(CN2CCN(c3ccc(N4C[C@H](Cn5cc(-c6cncn6C)nn5)OC4=O)cc3F)CC2)cc(-c2ccc(C(C)C)cc2)n1-c1ccc(F)cc1F — the same, 8 µg/mL (≈ 10.7 µM)
- Cc1c(CN2CCN(c3ccc(N4C[C@H](Cn5cc(-c6ccccc6)nn5)OC4=O)cc3F)CC2)cc(-c2ccc(F)cc2F)n1-c1cc(F)ccc1Br — higher, > 16 µg/mL
- Cc1cccc(-c2cn(C[C@H]3CN(c4ccc(N5CCN(Cc6cc(-c7ccccc7C)n(-c7ccc(F)cc7)c6C)CC5)c(F)c4)C(=O)O3)nn2)c1 — higher, > 16 µg/mL
- Cc1ccc(-c2cc(CN3CCN(c4ccc(N5C[C@H](Cn6cc(-c7ccccn7)nn6)OC5=O)cc4F)CC3)c(C)n2-c2ccc(Cl)c(Cl)c2)cc1 — 2-fold lower, 4 µg/mL (≈ 5.32 µM)
- Cc1ccccc1-c1cc(CN2CCN(c3ccc(N4C[C@H](Cn5cc(-c6cncn6C)nn5)OC4=O)cc3F)CC2)c(C)n1-c1ccc(F)cc1 — 2-fold lower, 4 µg/mL (≈ 5.68 µM)
- Cc1ccccc1-c1cc(CN2CCN(c3ccc(N4C[C@H](Cn5cc(-c6ccccn6)nn5)OC4=O)cc3F)CC2)c(C)n1-c1ccc(F)c(F)c1 — 2-fold lower, 4 µg/mL (≈ 5.56 µM)
- Cc1c(CN2CCN(c3ccc(N4C[C@H](Cn5cc(-c6ccccc6)nn5)OC4=O)cc3F)CC2)cc(-c2cccc(Cl)c2)n1-c1ccccc1F — higher, > 16 µg/mL
- CC(=O)NC[C@H]1CN(c2ccc(N3CCN(Cc4cc(-c5cccc(Cl)c5)n(-c5ccccc5F)c4C)CC3)c(F)c2)C(=O)O1 — the same, 8 µg/mL (≈ 12.6 µM)
- CC(=O)NC[C@H]1CN(c2ccc(N3CCOCC3)c(F)c2)C(=O)O1 [LINEZOLID] — 4-fold lower, 2 µg/mL (≈ 5.93 µM)
- Cc1ccc(-c2cc(CN3CCN(c4ccc(N5C[C@H](Cn6cc(-c7ccccc7)nn6)OC5=O)cc4F)CC3)c(C)n2-c2ccc(Cl)c(Cl)c2)cc1 — higher, > 16 µg/mL
- Cc1c(CN2CCN(c3ccc(N4C[C@H](Cn5cc(-c6ccccn6)nn5)OC4=O)cc3F)CC2)cc(-c2ccc(F)cc2F)n1-c1ccc(F)cc1 — the same, 8 µg/mL (≈ 11.1 µM)
- Cc1c(CN2CCN(c3ccc(N4C[C@H](Cn5cc(-c6ccccn6)nn5)OC4=O)cc3F)CC2)cc(-c2ccc(Cl)c(F)c2)n1-c1ccc(OC(F)(F)F)cc1 — 2-fold lower, 4 µg/mL (≈ 4.97 µM)
- Cc1c(CN2CCN(c3ccc(N4C[C@H](Cn5cc(-c6ccccc6)nn5)OC4=O)cc3F)CC2)cc(-c2ccc(Cl)c(F)c2)n1-c1ccc(OC(F)(F)F)cc1 — higher, > 16 µg/mL
